# According to paper PMC5590101 (Journal of medicinal chemistry, 2016):
# Entries after “also recorded” stand apart in the source; their conditions may differ. Where two headings read alike, the source gives them in different places.
# Legend:
# NCI-H460 = settings: NCI panel, NSCLC; cited from earlier work
# OVCAR-4 = settings: NCI panel, ovarian cancer; cited from earlier work
# SK-OV-3 [1] = settings: read-out: IC50 ± SD SK-OV-3; parental line; results previously published; cited from earlier work
# SNB-19 = settings: NCI panel, CNS cancer; cited from earlier work
# ACHN = settings: NCI panel, renal cancer; cited from earlier work
# HeLa [2] = settings: read-out: IC50 ± SD HeLa; parental line; results previously published; cited from earlier work
# HCC-2998 = settings: NCI panel, colon cancer; cited from earlier work
# MOLT-4 = settings: NCI panel, leukemia; cited from earlier work
# MDA-MB-435 cells [3] = settings: read-out: IC50 ± SD MDA-MB-435; results previously published; cited from earlier work
# SN12C = settings: NCI panel, renal cancer; cited from earlier work
# MDA-MB-435 = settings: NCI panel, melanoma; cited from earlier work
# HL-60(TB) = settings: NCI panel, leukemia; cited from earlier work
# OVCAR-8 = settings: NCI panel, ovarian cancer; cited from earlier work
# UO-31 = settings: NCI panel, renal cancer; cited from earlier work
# SK-OV-3 MDR1-M6/6 = settings: IC50 MDR1-M6/6 / IC50 SK-OV-3; results previously published; cited from earlier work
# SK-MEL-5 = settings: NCI panel, melanoma; cited from earlier work
# SF-295 = settings: NCI panel, CNS cancer; cited from earlier work
# TK10 = settings: NCI panel, renal cancer; cited from earlier work
# SR = settings: NCI panel, leukemia; cited from earlier work
# NCI-H226 = settings: NCI panel, NSCLC; cited from earlier work
# MDA-MB-468 = settings: NCI panel, breast cancer; cited from earlier work
# U251 = settings: NCI panel, CNS cancer; cited from earlier work
# OVCAR-3 = settings: NCI panel, ovarian cancer; cited from earlier work
# HS 578T = settings: NCI panel, breast cancer; cited from earlier work
# RXF 393 = settings: NCI panel, renal cancer; cited from earlier work
# PC-3 = settings: NCI panel, prostate cancer; cited from earlier work
# SF-539 = settings: NCI panel, CNS cancer; cited from earlier work
# SNB-75 = settings: NCI panel, CNS cancer; cited from earlier work
# HCT-15 = settings: NCI panel, colon cancer; cited from earlier work
# 786–0 = settings: NCI panel, renal cancer; cited from earlier work
# HOP-62 = settings: NCI panel, NSCLC; cited from earlier work
# LOX IMVI = settings: NCI panel, melanoma; cited from earlier work
# NCI-H23 = settings: NCI panel, NSCLC; cited from earlier work
# BT-549 = settings: NCI panel, breast cancer; cited from earlier work
# A498 = settings: NCI panel, renal cancer; cited from earlier work
# M14 = settings: NCI panel, melanoma; cited from earlier work
# NCI/ADR-RES = settings: NCI panel, ovarian cancer; cited from earlier work
# KM12 = settings: NCI panel, colon cancer; cited from earlier work
# MCF7 = settings: NCI panel, breast cancer; cited from earlier work
# RPMI-8226 = settings: NCI panel, leukemia; cited from earlier work
# DU-145 = settings: NCI panel, prostate cancer; cited from earlier work
# OVCAR-5 = settings: NCI panel, ovarian cancer; cited from earlier work
# SF-268 = settings: NCI panel, CNS cancer; cited from earlier work
# COLO 205 = settings: NCI panel, colon cancer; cited from earlier work
# NCI-H322M = settings: NCI panel, NSCLC; cited from earlier work
# HOP-92 = settings: NCI panel, NSCLC; cited from earlier work
# [4] = test system: microtubules in A-10 cells; settings: read-out: EC50 for microtubule depolymerization in A-10 cells; results previously published; cited from earlier work
# EKVX = settings: NCI panel, NSCLC; cited from earlier work
# SK-OV-3 [5] = settings: NCI panel, ovarian cancer; cited from earlier work
# IGROVI [6] = settings: NCI panel, ovarian cancer; cited from earlier work
# HeLa WTβIII [7] = settings: IC50 HeLa WTβIII / IC50 HeLa; results previously published; cited from earlier work
# K-562 = settings: NCI panel, leukemia; cited from earlier work
# SK-MEL-28 = settings: NCI panel, melanoma; cited from earlier work
# CCRF-CEM = settings: NCI panel, leukemia; cited from earlier work
# HT29 = settings: NCI panel, colon cancer; cited from earlier work
# A549/ATCC = settings: NCI panel, NSCLC; cited from earlier work
# NCI-H522 = settings: NCI panel, NSCLC; cited from earlier work
# MDA-MB-231/ATCC = settings: NCI panel, breast cancer; cited from earlier work
# HCT-116 = settings: NCI panel, colon cancer; cited from earlier work
# HeLa cells = experiment: Cell cycle distribution by flow cytometry; assay type: cell-based; settings: 18 h, five-times the IC50
# [8] = test system: microtubules in A-10 cells; experiment: Microtubule depolymerization in A-10 cells; assay type: cell-based, rat; settings: for microtubule depolymerization activity: tested up to 10 µM; for fold more potent than (±)-1·HCl, microtubule depolymerizing effects: relative to lead (±)-1·HCl; for fold lower microtubule depolymerizing potency than 3: relative to compound 3
# MDA-MB-435 xenografts = experiment: MDA-MB-435 flank xenograft model; assay type: in vivo, nude mice; settings: ip, 60 mg/kg days 0 and 2, 50 mg/kg day 8; vs untreated control
# Procedure, shortened: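 Nude mice bilaterally implanted sc in the flank with MDA-MB-435 tumour fragments; dosing began once tumours reached ~200 mm3. Test compound was given ip in PBS containing <5% (v/v) 50:50 Cremophor/DMSO. […] Tumour volumes and body weights were recorded 2–3 times weekly. Final volumes were compared with untreated controls by one-way ANOVA with Dunnett's test.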
# NCI 60-cell line panel = experiment: NCI cancer cell line panel; assay type: cell-based
# MDA-MB-435 cells [9] = experiment: SRB antiproliferative assay, MDA-MB-435; assay type: cell-based; settings: for IC50: Homo sapiens, MDA-MB-435, read-out: IC50 ± SD MDA-MB-435; for fold more potent than (±)-1·HCl, antiproliferative activity (MDA-MB-435): relative to lead (±)-1·HCl; for fold lower antiproliferative potency than 3: MDA-MB-435, relative to compound 3
# IGROVI [10] = experiment: NCI panel growth inhibition, IGROVI; assay type: cell-based
# HeLa [11] = experiment: SRB antiproliferative assay, HeLa; assay type: cell-based
# SK-OV-3 [12] = experiment: SRB antiproliferative assay, SK-OV-3; assay type: cell-based; settings: SK-OV-3 and SK-OV-3 MDR1-M6/6 cell lines
# Bovine brain tubulin = Bovine brain tubulin (Bos taurus, UniProt P81947+Q6B856); experiment: Inhibition of tubulin assembly; assay type: biochemical; settings: for fold more potent than (±)-1·HCl, tubulin assembly: relative to lead (±)-1·HCl
# Bovine brain tubulin, sequence (Q6B856 whole entry): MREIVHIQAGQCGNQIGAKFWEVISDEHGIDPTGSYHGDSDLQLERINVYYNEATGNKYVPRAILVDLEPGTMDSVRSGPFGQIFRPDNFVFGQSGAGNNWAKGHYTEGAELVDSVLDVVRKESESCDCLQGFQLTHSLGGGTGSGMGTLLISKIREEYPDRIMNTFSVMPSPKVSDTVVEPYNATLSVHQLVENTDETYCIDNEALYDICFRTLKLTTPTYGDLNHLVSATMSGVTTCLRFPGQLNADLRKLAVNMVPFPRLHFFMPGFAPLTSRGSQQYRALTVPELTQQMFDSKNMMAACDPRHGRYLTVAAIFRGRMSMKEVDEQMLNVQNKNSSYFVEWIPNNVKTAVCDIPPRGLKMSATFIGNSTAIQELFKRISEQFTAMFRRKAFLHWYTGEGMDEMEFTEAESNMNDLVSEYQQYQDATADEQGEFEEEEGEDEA
# Bovine brain tubulin, sequence (P81947 whole entry): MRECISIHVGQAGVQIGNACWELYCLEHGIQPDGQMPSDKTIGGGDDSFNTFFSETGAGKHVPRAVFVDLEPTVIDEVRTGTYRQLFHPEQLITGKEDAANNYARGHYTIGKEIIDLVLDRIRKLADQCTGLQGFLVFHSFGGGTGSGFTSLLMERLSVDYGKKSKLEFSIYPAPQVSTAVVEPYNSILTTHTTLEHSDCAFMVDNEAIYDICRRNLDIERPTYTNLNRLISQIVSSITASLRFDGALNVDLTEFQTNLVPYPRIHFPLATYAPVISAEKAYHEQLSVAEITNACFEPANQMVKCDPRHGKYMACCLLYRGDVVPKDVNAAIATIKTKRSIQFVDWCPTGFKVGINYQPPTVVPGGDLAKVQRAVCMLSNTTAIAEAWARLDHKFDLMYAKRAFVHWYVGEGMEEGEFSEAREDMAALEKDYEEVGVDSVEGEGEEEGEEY
# HeLa WTβIII [13] = experiment: SRB antiproliferative assay, βIII-tubulin expressing HeLa WTβIII; assay type: cell-based; settings: Homo sapiens, read-out: IC50 ± SD HeLa WTβIII
structure (smiles),measurement,setting,value
"COc1ccc(N(C)c2nc(C)nc3c2CC(C)C3)cc1.Cl (racemic) [(±)-1·HCl, N-(4-methoxyphenyl)-N,2,6-trimethyl-6,7-dihydro-5H-cyclo-penta[d]-pyrimidin-4-aminium chloride]",GI50,NCI-H460,0.0234 µM
same,GI50,OVCAR-4,0.0268 µM
same,IC50,SK-OV-3 [1],0.0386 ± 0.0031 µM
same,GI50,SNB-19,0.0369 µM
same,GI50,ACHN,0.0146 µM
same,IC50,HeLa [2],0.0373 ± 0.0041 µM
same,GI50,HCC-2998,0.024 µM
same,GI50,MOLT-4,0.0318 µM
same,IC50,MDA-MB-435 cells [3],0.017 ± 0.0007 µM
same,GI50,SN12C,0.0318 µM
same,GI50,MDA-MB-435,< 0.01 µM
same,GI50,HL-60(TB),< 0.01 µM
same,GI50,OVCAR-8,0.0328 µM
same,GI50,UO-31,0.0134 µM
same,Rr (relative resistance),SK-OV-3 MDR1-M6/6,1.2
same,GI50,SK-MEL-5,< 0.01 µM
same,GI50,SF-295,< 0.01 µM
same,GI50,TK10,0.292 µM
same,GI50,SR,< 0.01 µM
same,GI50,NCI-H226,0.0315 µM
same,GI50,MDA-MB-468,< 0.01 µM
same,GI50,U251,0.0125 µM
same,GI50,OVCAR-3,< 0.01 µM
same,GI50,HS 578T,< 0.01 µM
same,GI50,RXF 393,< 0.01 µM
same,GI50,PC-3,0.0146 µM
same,GI50,SF-539,0.0114 µM
same,GI50,SNB-75,< 0.01 µM
same,GI50,HCT-15,< 0.01 µM
same,GI50,786–0,0.0348 µM
same,GI50,HOP-62,0.0194 µM
same,GI50,LOX IMVI,0.0227 µM
same,GI50,NCI-H23,0.0164 µM
same,GI50,BT-549,0.0219 µM
same,GI50,A498,< 0.01 µM
same,GI50,M14,0.0102 µM
same,GI50,NCI/ADR-RES,< 0.01 µM
same,GI50,KM12,< 0.01 µM
same,GI50,MCF7,< 0.01 µM
same,GI50,RPMI-8226,0.0157 µM
same,GI50,DU-145,0.0214 µM
same,GI50,OVCAR-5,0.0385 µM
same,GI50,SF-268,0.0152 µM
same,GI50,COLO 205,0.0183 µM
same,GI50,NCI-H322M,0.059 µM
same,GI50,HOP-92,0.0554 µM
same,EC50,[4],0.056 µM
same,GI50,EKVX,0.0196 µM
same,GI50,SK-OV-3 [5],0.0275 µM
same,GI50,IGROVI [6],0.011 µM
same,Rr (relative resistance),HeLa WTβIII [7],0.6
same,GI50,K-562,< 0.01 µM
same,GI50,SK-MEL-28,< 0.01 µM
same,GI50,CCRF-CEM,0.0163 µM
same,GI50,HT29,0.0118 µM
same,GI50,A549/ATCC,0.0244 µM
same,GI50,NCI-H522,< 0.01 µM
same,GI50,MDA-MB-231/ATCC,0.0246 µM
same,GI50,HCT-116,0.0151 µM
"COc1ccc(/C=C\c2cc(OC)c(OC)c(OC)c2)cc1O [CA-4, combretastatin A-4]",accumulation of cells in G2/M,HeLa cells,significant accumulation of cells in G2/M
"COc1ccc(Nc2ncnc3occ(C)c23)cc1 [Compound 2, N-(4-Methoxyphenyl)-5-methylfuro[2,3-d]pyrimidin-4-amine]",microtubule depolymerization activity,[8],inactive; also recorded: essentially devoid of activity
"COc1ccc(N(C)c2ncnc3occ(C)c23)cc1 [Compound 3, N-(4-Methoxyphenyl)-N,5-dimethylfuro[2,3-d]pyrimidin-4-amine]",antitumor effect (tumor growth),MDA-MB-435 xenografts,statistically significant antitumor effects; also recorded: statistically significant inhibition of tumor growth; also recorded: significantly inhibited tumor growth
same,GI50,NCI 60-cell line panel,< 0.01 µM
same,accumulation of cells in G2/M,HeLa cells,significant accumulation of cells in G2/M
same,"fold more potent than (±)-1·HCl, microtubule depolymerizing effects",[8],2.3 fold
same,IC50,MDA-MB-435 cells [9],0.0043 ± 0.0003 µM
same,"fold more potent than (±)-1·HCl, antiproliferative activity (MDA-MB-435)",MDA-MB-435 cells [9],about 4 fold
same,GI50,IGROVI [10],< 0.01 µM
same,fold better activity than (±)-1·HCl,HeLa [11]; HeLa and HeLa WT βIII cell lines,4 fold
same,fold higher potency than (±)-1·HCl,SK-OV-3 [12],5 fold
"CCN(c1ccc(OC)cc1)c1ncnc2occ(C)c12 [Compound 4, N-Ethyl-N-(4-methoxyphenyl)-5-methylfuro[2,3-d]pyrimidin-4-amine]",accumulation of cells in G2/M,HeLa cells,significant accumulation of cells in G2/M
same,fold lower microtubule depolymerizing potency than 3,[8],2 fold
same,"fold more potent than (±)-1·HCl, microtubule depolymerizing effects",[8],equipotent
same,IC50,MDA-MB-435 cells [9],0.0081 ± 0.0005 µM
same,"fold more potent than (±)-1·HCl, antiproliferative activity (MDA-MB-435)",MDA-MB-435 cells [9],1.4–2.1 fold
same,"fold more potent than (±)-1·HCl, tubulin assembly",Bovine brain tubulin,about 2 fold
"COc1ccc(N(c2ncnc3occ(C)c23)C(C)C)cc1 [Compound 5, N-Isopropyl-N-(4-methoxyphenyl)-5-methylfuro[2,3-d]pyrimidin-4-amine]",microtubule depolymerization activity,[8],ineffective
same,IC50,MDA-MB-435 cells [9],0.504 ± 0.028 µM
same,fold less potent (IC50) than 4,"MDA-MB-435 cells [9]; antiproliferative, relative to N-Et analogue 4",60 fold
"CCCN(c1ccc(OC)cc1)c1ncnc2occ(C)c12 [Compound 6, N-(4-Methoxyphenyl)-5-methyl-N-propylfuro[2,3-d]pyrimidin-4-amine]",IC50,MDA-MB-435 cells [9],0.0273 ± 0.0045 µM
same,"fold more potent than (±)-1·HCl, tubulin assembly",Bovine brain tubulin,about 2 fold
"CCCCN(c1ccc(OC)cc1)c1ncnc2occ(C)c12 [Compound 7, N-Butyl-N-(4-methoxyphenyl)-5-methylfuro[2,3-d]pyrimidin-4-amine]",IC50,MDA-MB-435 cells [9],0.1 ± 0.0065 µM
same,"fold more potent than (±)-1·HCl, tubulin assembly",Bovine brain tubulin,about 2 fold
"CCc1ccc(N(C)c2ncnc3occ(C)c23)cc1 [Compound 8, N-Methyl-N-(4-ethylphenyl)-5-methylfuro[2,3-d]pyrimidin-4-amine]",fold lower microtubule depolymerizing potency than 3,[8],30 fold
same,IC50,MDA-MB-435 cells [9],0.183 ± 0.013 µM
same,fold lower antiproliferative potency than 3,MDA-MB-435 cells [9],43 fold
"CSc1ccc(N(C)c2ncnc3occ(C)c23)cc1 [Compound 9, N,5-Dimethyl-N-(4-(methylthio)phenyl)furo[2,3-d]pyrimidin-4-amine]",fold lower microtubule depolymerizing potency than 3,[8],2 fold
same,"fold more potent than (±)-1·HCl, microtubule depolymerizing effects",[8],equipotent
same,IC50,MDA-MB-435 cells [9],0.0123 ± 0.0009 µM
same,fold lower antiproliferative potency than 3,MDA-MB-435 cells [9],3 fold
same,"fold more potent than (±)-1·HCl, antiproliferative activity (MDA-MB-435)",MDA-MB-435 cells [9],1.4–2.1 fold
same,"fold better than 3, tubulin assembly IC50",Bovine brain tubulin; relative to compound 3,3 fold
CC(=O)O[C@H]1C(=O)[C@@]2(C)[C@H]([C@H](OC(=O)c3ccccc3)[C@]3(O)C[C@H](OC(=O)[C@H](O)[C@@H](NC(=O)c4ccccc4)c4ccccc4)C(C)=C1C3(C)C)[C@]1(OC(C)=O)CO[C@@H]1C[C@@H]2O [paclitaxel],IC50,HeLa WTβIII [13],0.024 ± 0.003 µM
same,IC50,"HeLa [11]; Homo sapiens, HeLa, read-out: IC50 ± SD HeLa",0.0028 ± 0.00036 µM
